Converted amounts (≈) assume the structure as drawn.
Legend:
Format in all cases: functional
[1] = test system: Candida parapsilosis; test: Antimicrobial activity against Candida parapsilosis isolate 19 after 48 hrs by microdilution broth method; details: Lodderomyces parapsilosis, isolate 19, 48 h
Summary of the method: (§1)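 Yeasts were grown overnight on Sabouraud dextrose agar at 35°C, suspended in water, and adjusted at 530 nm to McFarland 0.5 (approximately 1-5 x 10^6 CFU/ml). They were then diluted 1:100 and 1:20 in RPMI 1640 with 0.165 M MOPS and 2% glucose. Compound in DMSO was tested at ten concentrations, 0.25–256 mg/L, with incubation at 35°C. At 48 h, MIC was read spectrophotometrically as 50% turbidity reduction versus growth control.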

[2] = test system: Nakaseomyces glabratus; test: Antimicrobial activity against Candida glabrata isolate 32 after 48 hrs by microdilution broth method; details: isolate 32, 48 h; summary of the method: as §1
[3] = test system: Nakaseomyces glabratus; test: Antimicrobial activity against Candida glabrata isolate 46 after 48 hrs by microdilution broth method; summary of the method: as §1
[4] = test system: Cryptococcus deneoformans; test: Antimicrobial activity against Cryptococcus neoformans var. neoformans isolate 27 after 48 hrs by microdilution broth method; details: isolate 27, 48 h; summary of the method: as §1
[5] = test system: Nakaseomyces glabratus; test: Antimicrobial activity against Candida glabrata isolate 49 after 48 hrs by microdilution broth method; summary of the method: as §1
[6] = test system: Cryptococcus deneoformans; test: Antimicrobial activity against Cryptococcus neoformans var. neoformans isolate 30 after 48 hrs by microdilution broth method; details: isolate 30, 48 h; summary of the method: as §1
[7] = test system: Candida tropicalis; test: Antimicrobial activity against Candida tropicalis isolate 33 after 48 hrs by microdilution broth method; details: isolate 33, 48 h; summary of the method: as §1
[8] = test system: Candida albicans; test: Antimicrobial activity against Candida albicans isolate 48 after 48 hrs by microdilution broth method; details: isolate 48, 48 h; summary of the method: as §1
[9] = test system: Pichia kudriavzevii; test: Antimicrobial activity against Candida krusei isolate 48 after 48 hrs by microdilution broth method
[10] = test system: Candida parapsilosis; test: Antimicrobial activity against Candida parapsilosis ATCC 22019 after 48 hrs by microdilution broth method; details: Lodderomyces parapsilosis, ATCC 22019, 48 h; summary of the method: as §1
[11] = test system: Pichia kudriavzevii; test: Antimicrobial activity against Candida krusei isolate 43 after 48 hrs by microdilution broth method
[12] = test system: Nakaseomyces glabratus; test: Antimicrobial activity against Candida glabrata isolate 30 after 48 hrs by microdilution broth method; summary of the method: as §1
[13] = test system: Pichia kudriavzevii; test: Antimicrobial activity against Candida krusei isolate 31 after 48 hrs by microdilution broth method; details: isolate 31, 48 h; summary of the method: as §1
[14] = test system: Candida parapsilosis; test: Antimicrobial activity against Candida parapsilosis isolate 39 after 48 hrs by microdilution broth method; details: Lodderomyces parapsilosis, isolate 39, 48 h
Summary of the method: (§2)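 Yeasts grown overnight on Sabouraud dextrose agar at 35°C, suspended in sterile water, and adjusted to McFarland 0.5 at 530 nm (about 1-5 x 10^6 CFU/ml), then diluted 1:100 and 1:20 in RPMI 1640 with 0.165 M MOPS and 2% glucose. Compound in DMSO tested at ten concentrations, 0.25-256 mg/L, at 35°C. MIC read spectrophotometrically at 48 h as 50% turbidity reduction versus growth control.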

[15] = test system: Cryptococcus deneoformans; test: Antimicrobial activity against Cryptococcus neoformans var. neoformans isolate 14 after 48 hrs by microdilution broth method; details: isolate 14, 48 h; summary of the method: as §1
[16] = test system: Candida tropicalis; test: Antimicrobial activity against Candida tropicalis isolate 11 after 48 hrs by microdilution broth method; details: isolate 11, 48 h; summary of the method: as §1
[17] = test system: Candida tropicalis; test: Antimicrobial activity against Candida tropicalis isolate 15 after 48 hrs by microdilution broth method; details: isolate 15, 48 h; summary of the method: as §1
[18] = test system: Candida tropicalis; test: Antimicrobial activity against Candida tropicalis isolate 22 after 48 hrs by microdilution broth method; details: isolate 22, 48 h; summary of the method: as §1
[19] = test system: Candida albicans; test: Antimicrobial activity against Candida albicans ATCC 90028 after 48 hrs by microdilution broth method; details: ATCC 90028, 48 h; summary of the method: as §2
[20] = test system: Candida albicans; test: Antimicrobial activity against Candida albicans isolate 31 after 48 hrs by microdilution broth method; details: isolate 31, 48 h; summary of the method: as §1
[21] = test system: Candida albicans; test: Antimicrobial activity against Candida albicans isolate 47 after 48 hrs by microdilution broth method; details: isolate 47, 48 h; summary of the method: as §1
[22] = test system: Candida parapsilosis; test: Antimicrobial activity against Candida parapsilosis isolate 26 after 48 hrs by microdilution broth method; details: Lodderomyces parapsilosis, isolate 26, 48 h; summary of the method: as §1
[23] = test system: Cryptococcus deneoformans; test: Antimicrobial activity against Cryptococcus neoformans var. neoformans isolate 25 after 48 hrs by microdilution broth method; details: isolate 25, 48 h; summary of the method: as §1
[24] = test system: Pichia kudriavzevii; test: Antimicrobial activity against Candida krusei ATCC 6258 after 48 hrs by microdilution broth method; details: ATCC 6258, 48 h
[25] = test system: Candida parapsilosis; test: Antimicrobial activity against Candida parapsilosis isolate 44 after 48 hrs by microdilution broth method; details: Lodderomyces parapsilosis, isolate 44, 48 h; summary of the method: as §1
[26] = test system: Candida albicans; test: Antimicrobial activity against Candida albicans isolate 41 after 48 hrs by microdilution broth method; details: isolate 41, 48 h; summary of the method: as §1

## Cc1ccc(S(=O)(=O)/N=[N+](\[O-])c2c(-c3cccs3)nn(C)c2C)cc1
[1]
  MIC: > 128 µg/mL
[2]
  MIC: > 128 µg/mL
[3]
  MIC: > 128 µg/mL
[4]
  MIC: 64 µg/mL (≈ 170 µM)
[5]
  MIC: > 128 µg/mL
[6]
  MIC: 128 µg/mL (≈ 340 µM)
[7]
  MIC: > 128 µg/mL
[8]
  MIC: > 128 µg/mL
[9]
  MIC: > 128 µg/mL
[10]
  MIC: > 128 µg/mL
[11]
  MIC: > 128 µg/mL
[12]
  MIC: > 128 µg/mL
[13]
  MIC: > 128 µg/mL
[14]
  MIC: > 128 µg/mL
[15]
  MIC: 64 µg/mL (≈ 170 µM)
[16]
  MIC: > 128 µg/mL
[17]
  MIC: > 128 µg/mL
[18]
  MIC: > 128 µg/mL
[19]
  MIC: > 128 µg/mL
[20]
  MIC: > 128 µg/mL
[21]
  MIC: > 128 µg/mL
[22]
  MIC: > 128 µg/mL
[23]
  MIC: 128 µg/mL (≈ 340 µM)
[24]
  MIC: > 128 µg/mL

## C[C@@H]1[C@H](O)[C@@H](C)/C=C/C=C/C=C/C=C/C=C/C=C/C=C/[C@H](O[C@@H]2O[C@H](C)[C@@H](O)[C@H](N)[C@@H]2O)C[C@@H]2O[C@](O)(C[C@@H](O)C[C@@H](O)[C@H](O)CC[C@@H](O)C[C@@H](O)CC(=O)O[C@H]1C)C[C@H](O)[C@H]2C(=O)O [AMPHOTERICIN B]
[1]
  MIC: 0.5 µg/mL (≈ 0.541 µM)
[2]
  MIC: 0.5 µg/mL (≈ 0.541 µM)
[3]
  MIC: 1 µg/mL (≈ 1.08 µM)
[4]
  MIC: 0.12 µg/mL (≈ 0.13 µM)
[5]
  MIC: 0.5 µg/mL (≈ 0.541 µM)
[6]
  MIC: 0.5 µg/mL (≈ 0.541 µM)
[7]
  MIC: 1 µg/mL (≈ 1.08 µM)
[8]
  MIC: 0.5 µg/mL (≈ 0.541 µM)
[25]
  MIC: 0.5 µg/mL (≈ 0.541 µM)
[10]
  MIC: 1 µg/mL (≈ 1.08 µM)
[13]
  MIC: 0.5 µg/mL (≈ 0.541 µM)
[14]
  MIC: 0.5 µg/mL (≈ 0.541 µM)
[15]
  MIC: 0.25 µg/mL (≈ 0.271 µM)
[26]
  MIC: 0.5 µg/mL (≈ 0.541 µM)
[16]
  MIC: 1 µg/mL (≈ 1.08 µM)
[17]
  MIC: 1 µg/mL (≈ 1.08 µM)
[18]
  MIC: 0.5 µg/mL (≈ 0.541 µM)
[19]
  MIC: 0.5 µg/mL (≈ 0.541 µM)
[20]
  MIC: 0.5 µg/mL (≈ 0.541 µM)
[21]
  MIC: 1 µg/mL (≈ 1.08 µM)
[22]
  MIC: 0.5 µg/mL (≈ 0.541 µM)
[23]
  MIC: 0.5 µg/mL (≈ 0.541 µM)

## OC(Cn1cncn1)(Cn1cncn1)c1ccc(F)cc1F [FLUCONAZOLE]
[1]
  MIC: 1 µg/mL (≈ 3.27 µM)
[2]
  MIC: > 256 µg/mL
[3]
  MIC: 16 µg/mL (≈ 52.2 µM)
[4]
  MIC: 2 µg/mL (≈ 6.53 µM)
[6]
  MIC: 4 µg/mL (≈ 13.1 µM)
[7]
  MIC: 1 µg/mL (≈ 3.27 µM)
[8]
  MIC: 0.12 µg/mL (≈ 0.392 µM)
[9]
  MIC: 32 µg/mL (≈ 104 µM)
[25]
  MIC: 2 µg/mL (≈ 6.53 µM)
[10]
  MIC: 2 µg/mL (≈ 6.53 µM)
[11]
  MIC: 64 µg/mL (≈ 209 µM)
[13]
  MIC: 32 µg/mL (≈ 104 µM)
[14]
  MIC: 1 µg/mL (≈ 3.27 µM)
[15]
  MIC: 0.5 µg/mL (≈ 1.63 µM)
[26]
  MIC: 0.12 µg/mL (≈ 0.392 µM)
[16]
  MIC: 1 µg/mL (≈ 3.27 µM)
[17]
  MIC: 1 µg/mL (≈ 3.27 µM)
[18]
  MIC: 2 µg/mL (≈ 6.53 µM)
[19]
  MIC: 0.12 µg/mL (≈ 0.392 µM)
[20]
  MIC: 0.25 µg/mL (≈ 0.816 µM)
[21]
  MIC: 0.25 µg/mL (≈ 0.816 µM)
[22]
  MIC: 1 µg/mL (≈ 3.27 µM)
[23]
  MIC: 2 µg/mL (≈ 6.53 µM)
[24]
  MIC: 32 µg/mL (≈ 104 µM)

## CC[C@@H]([C@H](C)O)n1ncn(-c2ccc(N3CCN(c4ccc(OC[C@@H]5CO[C@@](Cn6cncn6)(c6ccc(F)cc6F)C5)cc4)CC3)cc2)c1=O [POSACONAZOLE]
[1]
  MIC: 0.03 µg/mL (≈ 0.0428 µM)
[2]
  MIC: > 8 µg/mL
[3]
  MIC: 1 µg/mL (≈ 1.43 µM)
[4]
  MIC: 0.06 µg/mL (≈ 0.0856 µM)
[5]
  MIC: 0.25 µg/mL (≈ 0.357 µM)
[6]
  MIC: 0.12 µg/mL (≈ 0.171 µM)
[7]
  MIC: 0.12 µg/mL (≈ 0.171 µM)
[8]
  MIC: 0.008 µg/mL (≈ 0.0114 µM)
[9]
  MIC: 0.25 µg/mL (≈ 0.357 µM)
[25]
  MIC: 0.03 µg/mL (≈ 0.0428 µM)
[10]
  MIC: 0.12 µg/mL (≈ 0.171 µM)
[11]
  MIC: 0.5 µg/mL (≈ 0.713 µM)
[12]
  MIC: 0.5 µg/mL (≈ 0.713 µM)
[13]
  MIC: 0.25 µg/mL (≈ 0.357 µM)
[14]
  MIC: 0.06 µg/mL (≈ 0.0856 µM)
[15]
  MIC: 0.03 µg/mL (≈ 0.0428 µM)
[26]
  MIC: 0.016 µg/mL (≈ 0.0228 µM)
[16]
  MIC: 0.12 µg/mL (≈ 0.171 µM)
[17]
  MIC: 0.25 µg/mL (≈ 0.357 µM)
[18]
  MIC: 0.25 µg/mL (≈ 0.357 µM)
[19]
  MIC: 0.008 µg/mL (≈ 0.0114 µM)
[20]
  MIC: 0.008 µg/mL (≈ 0.0114 µM)
[21]
  MIC: 0.016 µg/mL (≈ 0.0228 µM)
[22]
  MIC: 0.03 µg/mL (≈ 0.0428 µM)
[23]
  MIC: 0.06 µg/mL (≈ 0.0856 µM)
[24]
  MIC: 0.25 µg/mL (≈ 0.357 µM)

From ChEMBL document CHEMBL1777788, “Synthesis and in vitro antimicrobial activities of new (cyano-NNO-azoxy)pyrazole derivatives” (2011)
